Reference: ChEMBL document CHEMBL1944538, “Synthetic peptides derived from the sequence of a lasso peptide microcin J25 show antibacterial activity” (Bioorg Med Chem, 2012)
In brackets after ≈: the same amount, converted by molar mass. Activity calls are given as the source filed them. The calls are words filed in the database; no cut-off is given here. Positions of bridges follow the written chain, without caps; N, C: chain ends. Residues, ends and D or L forms follow the SMILES beside them.

What was measured:
[1] = tested on: Salmonella enterica subsp. enterica serovar Newport; assay: Inhibition of oxygen consumption in Salmonella newport clinical isolate at 25 uM after 35 mins by Gilson Clarke oxygraph analysis; format: functional
Outline: (§1)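 Cells were held 35 min at 37 °C with peptide at the stated concentration. Respiration rate over the next 5 min was measured polarographically with a Clark electrode oxygraph at 37 °C. Results are percent of a peptide-free control; three independent experiments, mean ± SD.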

[2] = Stability of the compound at 200 uM after overnight incubation by spot on lawn method in the presence of chymotrypsin; format: ADME
[3] = Stability of the compound at 150 uM after 30 mins by RP-HPLC analysis in the presence of pepsin; format: ADME; conditions: 0.5 h
Outline: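 Peptide (150 µM) was incubated at 37 °C with pepsin (4% w/w) in 0.1 N HCl. Aliquots taken at 0 and 30 min were quenched into 0.1 N NaOH/70% methanol and centrifuged. Supernatant was analysed by C18 RP-HPLC (15–50% isopropanol/water, 0.05% TFA, 35 min, UV 220 nm). Fragments were identified by MALDI-TOF.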

[4] = Bactericidal activity against Salmonella choleraesuis ATCC 10708 after 24 hrs; format: functional, Salmonella enterica subsp. enterica serovar Choleraesuis; conditions: Salmonella enterica, ATCC 10708, 24 h
Outline: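 MBC: 10 μL from each clear well of the 24 h, 37 °C LB broth MIC plate spread on LB agar, incubated 24 h at 37 °C; MBC = lowest concentration with no growth on the plate.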

Salmonella enteritidis [5] = assay: Bactericidal activity against Salmonella enteritidis ATCC P76 after 24 hrs by liquid growth inhibition assay; format: functional, Salmonella enterica subsp. enterica serovar Enteritidis; conditions: Salmonella enterica, ATCC P76, 24 h
Salmonella typhimurium [6] = assay: Bactericidal activity against Salmonella Typhimurium ATCC 13311 after 24 hrs; format: functional, Salmonella enterica subsp. enterica serovar Typhimurium; conditions: Salmonella enterica, ATCC 13311, 24 h
Outline: (§2)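 For MBC, 10 µL from each clear well of the 24 h, 37 °C LB broth-dilution plate was spread on LB agar and incubated 24 h at 37 °C. MBC was the lowest concentration giving no growth on agar.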

[7] = Bactericidal activity against Salmonella newport clinical isolate after 24 hrs; format: functional, Salmonella enterica subsp. enterica serovar Newport; conditions: Salmonella enterica; outline: as §2
Enterococcus faecalis = assay: Antibacterial activity against Enterococcus faecalis ATCC 19433; format: functional, organism-based
Staphylococcus aureus = assay: Antibacterial activity against Staphylococcus aureus ATCC 6538; format: functional, organism-based
Escherichia coli [8] = assay: Antibacterial activity against Escherichia coli MC4100 up to 250 uM after 24 hrs by liquid growth inhibition assay; format: functional, organism-based
Outline: (§3)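 Liquid broth microdilution in LB. Peptide stocks were made in 20% methanol/water (1 or 2.5 mM), then serially doubled in water to final 0.01–100 or 0.5–250 µM. Inoculum was diluted to OD620 0.02–0.05. Plates ran 24 h at 37 °C and were read at OD620. MIC was the lowest concentration giving 100% growth inhibition (0.05 AU). Triplicate wells, three repeat experiments.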

Escherichia coli [9] = assay: Antibacterial activity against Escherichia coli DH5alpha up to 250 uM after 24 hrs by liquid growth inhibition assay; format: functional, organism-based; conditions: DH5[alpha]; outline: as §3
[10] = Antibacterial activity against Salmonella choleraesuis ATCC 10708 after 24 hrs by liquid growth inhibition assay; format: functional, Salmonella enterica subsp. enterica serovar Choleraesuis; conditions: Salmonella enterica, ATCC 10708, 24 h
Salmonella paratyphi [11] = assay: Antibacterial activity against Salmonella paratyphi up to 250 uM after 24 hrs by liquid growth inhibition assay; format: functional, organism-based; conditions: Salmonella enterica subsp. enterica serovar Paratyphi A
[12] = tested on: Salmonella enterica subsp. enterica serovar Montevideo; assay: Antibacterial activity against Salmonella montevideo 20 up to 250 uM after 24 hrs by liquid growth inhibition assay; format: functional; outline: as §3
[13] = Antibacterial activity against Salmonella heidelberg ATCC 8326 after 24 hrs by liquid growth inhibition assay; format: functional, Salmonella enterica subsp. enterica serovar Heidelberg; conditions: Salmonella enterica, ATCC 8326, 24 h; outline: as §3
Salmonella typhimurium [14] = assay: Antibacterial activity against Salmonella Typhimurium ATCC 13311 after 24 hrs by liquid growth inhibition assay; format: functional, Salmonella enterica subsp. enterica serovar Typhimurium; conditions: Salmonella enterica, ATCC 13311, 24 h; outline: as §3
Salmonella typhimurium [15] = assay: Antibacterial activity against Salmonella Typhimurium AFLB 25 after 24 hrs by liquid growth inhibition assay; format: functional, Salmonella enterica subsp. enterica serovar Typhimurium; conditions: Salmonella enterica, AFLB 25, 24 h; outline: as §3
Salmonella enteritidis [16] = assay: Antibacterial activity against Salmonella enteritidis AFLB 81 up to 250 uM after 24 hrs by liquid growth inhibition assay; format: functional, organism-based; conditions: Salmonella enterica subsp. enterica serovar Enteritidis; outline: as §3
Salmonella enteritidis [17] = assay: Antibacterial activity against Salmonella enteritidis AFLB 41 up to 250 uM after 24 hrs by liquid growth inhibition assay; format: functional, organism-based; conditions: Salmonella enterica subsp. enterica serovar Enteritidis; outline: as §3
Salmonella enteritidis [18] = assay: Antibacterial activity against Salmonella enteritidis AFLB 11 up to 250 uM after 24 hrs by liquid growth inhibition assay; format: functional, organism-based; conditions: Salmonella enterica subsp. enterica serovar Enteritidis; outline: as §3
Salmonella enteritidis [19] = assay: Antibacterial activity against Salmonella enteritidis ATCC 13076 up to 250 uM after 24 hrs by liquid growth inhibition assay; format: functional, organism-based; conditions: Salmonella enterica subsp. enterica serovar Enteritidis; outline: as §3
Salmonella enteritidis [20] = assay: Antibacterial activity against Salmonella enteritidis PT8 after 24 hrs by liquid growth inhibition assay; format: functional, Salmonella enterica subsp. enterica serovar Enteritidis; conditions: Salmonella enterica, PT8, 24 h; outline: as §3
[21] = Antibacterial activity against Salmonella newport clinical isolate after 24 hrs by liquid growth inhibition assay; format: functional, Salmonella enterica subsp. enterica serovar Newport; conditions: Salmonella enterica; outline: as §3
[22] = Cytotoxicity against human MDA-MB-435 cells assessed as cell viability at 0.3 to 100 uM after 24 hrs by MTT assay; format: cell-based; conditions: read-out: Activity
Outline: (§4)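 MTT assay. MDA-MB-435 cells were kept in RPMI 1640 and MCF7 cells in DMEM, both with 10% FBS, penicillin and streptomycin, at 37 °C and 5% CO2. Cells were seeded at 1×10^4/well and grown 24 h. Samples came from 1 mM stocks in 10% DMSO/water, twofold diluted to 0.3125–100 µM, and applied for 24 h. MTT (5 mg/mL) was added for 3.5 h, then DMSO solubilization and A570. Viability is relative to untreated cells; triplicate, mean.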

[23] = Cytotoxicity against human MCF7 cells assessed as cell viability at 0.3 to 100 uM after 24 hrs by MTT assay; format: cell-based; conditions: read-out: Activity; outline: as §4
[24] = Thermostability in boiling water after 3 hrs; format: physicochemical; conditions: buffer
[25] = Cytotoxicity against human MDA-MB-435 cells assessed as cell viability at 3 uM after 24 hrs by MTT assay; format: cell-based; conditions: read-out: Activity
[26] = Cytotoxicity against human MCF7 cells assessed as cell viability at 3 uM after 24 hrs by MTT assay; format: cell-based; conditions: read-out: Activity
[27] = tested on: Salmonella enterica subsp. enterica serovar Newport; assay: Inhibition of oxygen consumption in Salmonella newport clinical isolate at 0.25 uM after 35 mins by Gilson Clarke oxygraph analysis; format: functional; outline: as §1
Escherichia coli [28] = assay: Antibacterial activity against Escherichia coli MC4100 after 24 hrs by liquid growth inhibition assay; format: functional; conditions: MC4100, 24 h; outline: as §3
Escherichia coli [29] = assay: Antibacterial activity against Escherichia coli DH5alpha after 24 hrs by liquid growth inhibition assay; format: functional; conditions: DH5[alpha]; outline: as §3
Salmonella paratyphi [30] = assay: Antibacterial activity against Salmonella paratyphi after 24 hrs by liquid growth inhibition assay; format: functional, Salmonella enterica subsp. enterica serovar Paratyphi A; conditions: Salmonella enterica
[31] = tested on: Salmonella enterica subsp. enterica serovar Heidelberg; assay: Antibacterial activity against Salmonella heidelberg ATCC 8326 up to 250 uM after 24 hrs by liquid growth inhibition assay; format: functional; outline: as §3
Salmonella typhimurium [32] = assay: Antibacterial activity against Salmonella Typhimurium ATCC 13311 up to 250 uM after 24 hrs by liquid growth inhibition assay; format: functional, organism-based; conditions: Salmonella enterica subsp. enterica serovar Typhimurium; outline: as §3
Salmonella enteritidis [33] = assay: Antibacterial activity against Salmonella enteritidis AFLB 81 after 24 hrs by liquid growth inhibition assay; format: functional, Salmonella enterica subsp. enterica serovar Enteritidis; conditions: Salmonella enterica, AFLB 81, 24 h; outline: as §3
Salmonella enteritidis [34] = assay: Antibacterial activity against Salmonella enteritidis AFLB 41 after 24 hrs by liquid growth inhibition assay; format: functional, Salmonella enterica subsp. enterica serovar Enteritidis; conditions: Salmonella enterica, AFLB 41, 24 h; outline: as §3
Salmonella enteritidis [35] = assay: Antibacterial activity against Salmonella enteritidis AFLB 11 after 24 hrs by liquid growth inhibition assay; format: functional, Salmonella enterica subsp. enterica serovar Enteritidis; conditions: Salmonella enterica, AFLB 11, 24 h; outline: as §3
Salmonella enteritidis [36] = assay: Antibacterial activity against Salmonella enteritidis ATCC 13076 after 24 hrs by liquid growth inhibition assay; format: functional, Salmonella enterica subsp. enterica serovar Enteritidis; conditions: Salmonella enterica, ATCC 13076, 24 h; outline: as §3
[37] = Cytotoxicity against human MDA-MB-435 cells assessed as cell viability up to 100 uM after 24 hrs by MTT assay; format: cell-based; conditions: read-out: Activity; outline: as §4
[38] = Cytotoxicity against human MCF7 cells assessed as cell viability up to 100 uM after 24 hrs by MTT assay; format: cell-based; conditions: read-out: Activity; outline: as §4

CC[C@H](C)[C@@H]1NC(=O)CNC(=O)[C@H](C(C)C)NC(=O)[C@H](Cc2ccccc2)NC(=O)[C@H](Cc2ccc(O)cc2)NC(=O)[C@@H]2CCC(=O)NCC(=O)NCC(=O)N[C@@H](C)C(=O)N[C@@H](CSSC[C@@H](C(=O)O)NC(=O)[C@H](Cc3ccccc3)NC(=O)[C@H](CO)NC(=O)[C@H]([C@@H](C)CC)NC(=O)[C@@H]3CCCN3C(=O)[C@H]([C@@H](C)O)NC(=O)CNC1=O)C(=O)N[C@@H](Cc1cnc[nH]1)C(=O)N[C@@H](C(C)C)C(=O)N1CCC[C@H]1C(=O)N2 (GGACHVPEYFVGIGTPISFC-OH; disulfide 4-20; lactam N-8)
inhibition [1]: Active | Stability [2]: Unstable | Stability [3]: Unstable | MBC [4]: 125 µM (≈ 254 µg/mL) | MBC (Salmonella enteritidis [5]): 125 µM (≈ 254 µg/mL) | MBC (Salmonella typhimurium [6]): 125 µM (≈ 254 µg/mL) | MBC [7]: 31.2 µM (≈ 63.6 µg/mL) | Activity (Enterococcus faecalis): inactive | Activity (Staphylococcus aureus): inactive | Activity (Escherichia coli [8]): inactive | Activity (Escherichia coli [9]): inactive | MIC [10]: 90 µM (≈ 183 µg/mL) | Activity (Salmonella paratyphi [11]): inactive | Activity [12]: inactive | MIC [13]: 83 µM (≈ 169 µg/mL) | MIC (Salmonella typhimurium [14]): 75 µM (≈ 153 µg/mL) | MIC (Salmonella typhimurium [15]): 85 µM (≈ 173 µg/mL) | Activity (Salmonella enteritidis [16]): inactive | Activity (Salmonella enteritidis [17]): inactive | Activity (Salmonella enteritidis [18]): inactive | Activity (Salmonella enteritidis [19]): inactive | MIC (Salmonella enteritidis [20]): 80 µM (≈ 163 µg/mL) | MIC [21]: 25 µM (≈ 50.9 µg/mL) | viability at 24 h, up to 100 µM [22]: > 90% | viability at 24 h, up to 100 µM [23]: > 90% | Stability [24]: Stable

COc1cccc2c1C(=O)c1c(O)c3c(c(O)c1C2=O)C[C@@](O)(C(=O)CO)C[C@@H]3O[C@H]1C[C@H](N)[C@H](O)[C@H](C)O1 [DOXORUBICIN]
viability at 24 h, 3 µM [25]: 20% | viability at 24 h, 3 µM [26]: 20%

CC[C@H](C)[C@H](NC(=O)CNC(=O)[C@@H](NC(=O)[C@H](Cc1ccccc1)NC(=O)[C@H](Cc1ccc(O)cc1)NC(=O)[C@@H]1CCC(=O)NCC(=O)NCC(=O)N[C@@H](C)C(=O)NCC(=O)N[C@@H](Cc2cnc[nH]2)C(=O)N[C@@H](C(C)C)C(=O)N2CCC[C@H]2C(=O)N1)C(C)C)C(=O)NCC(=O)N[C@H](C(=O)N1CCC[C@H]1C(=O)N[C@H](C(=O)N[C@@H](CO)C(=O)N[C@@H](Cc1ccccc1)C(=O)N[C@@H](Cc1ccc(O)cc1)C(=O)NCC(=O)O)[C@@H](C)CC)[C@@H](C)O [MICROCIN J25] (GGAGHVPEYFVGIGTPISFYG-OH; lactam N-8)
inhibition [27]: Active | MIC (Escherichia coli [28]): 5 µM (≈ 10.5 µg/mL) | MIC (Escherichia coli [29]): 5 µM (≈ 10.5 µg/mL) | MIC [10]: 1.5 µM (≈ 3.16 µg/mL) | MIC (Salmonella paratyphi [30]): 1.5 µM (≈ 3.16 µg/mL) | Activity [12]: inactive | Activity [31]: inactive | Activity (Salmonella typhimurium [32]): inactive | MIC (Salmonella typhimurium [15]): 2.8 µM (≈ 5.9 µg/mL) | MIC (Salmonella enteritidis [33]): 1.7 µM (≈ 3.58 µg/mL) | MIC (Salmonella enteritidis [34]): 1.6 µM (≈ 3.37 µg/mL) | MIC (Salmonella enteritidis [35]): 2 µM (≈ 4.21 µg/mL) | MIC (Salmonella enteritidis [36]): 1.8 µM (≈ 3.79 µg/mL) | MIC (Salmonella enteritidis [20]): 1.5 µM (≈ 3.16 µg/mL) | MIC [21]: 0.5 µM (≈ 1.05 µg/mL) | viability at 24 h [37]: > 80% | viability at 24 h [38]: > 80%
